Data on 27 molecules can be found in ChEMBL document CHEMBL1129459, “Studies on disease-modifying antirheumatic drugs: synthesis of novel quinoline and quinazoline derivatives and their anti-inflammatory effect” (1996).

The structures appear in SMILES notation. A value given as a limit tells only on which side of the number the result lay.

One may read the inhibition in vivo as the drop in the measured response relative to a control, in per cent. By ED50 is commonly meant the dose that gives a 50% effect, or the effect in half of the subjects.

Holding throughout (type): functional
The subject of experiment [1] is Rattus norvegicus. The experiment in a line: Inhibitory effect of 12.5 mg/Kg orally administered compound against swelling of right hand paw as a measure of anti-inflammatory activity. Conditions: po.
The species entered for experiment [2] is Rattus norvegicus. The experiment in a line: Effective dose to inhibit the rat's left hand paw swelling by 50%. In a few lines: (§1)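 Adjuvant arthritis in male Lewis rats, 7 weeks old, n = 7. Rats were sensitized intradermally in the right hind plantar site with 0.05 mL of 0.5% killed M. tuberculosis H37 RA in liquid paraffin. Compound in 0.5% methylcellulose was given p.o. once daily for 14 days, starting day 0. Left hind paw volume was measured on days 0 and 14. ED50 came from linear regression across three or four doses.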

Experiment [3] concerns Rattus norvegicus. Briefly: Inhibition of adjuvant induced swelling of rat right hind paw by 50 mg/kg p.o. administration. The note with it: route oral.
The species entered for experiment [4] is Rattus norvegicus. The experiment in a line: Bone resorption inhibitory effect was evaluated as calcium released from bone into medium at 10 uM compound concentration, expressed as percent of control. Details: scale not given: the % may be the effect or the level left. In a few lines: (§2)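 Rat fetal long-bone (Raisz) assay. A pregnant Sprague–Dawley rat received 50 µCi 45Ca s.c. on gestation day 18. Fetal humeri (radii and ulnae) were taken the next day and cleaned of connective tissue and cartilage. Bones were preincubated 24 h at 37 °C, 5% CO2, in BGJb medium with 2 mg/mL BSA. They were then cultured 2 days with compound at 10 or 30 µM final. Read-out was 45Ca released/(released + bone-retained) ×100, mean of five bones, as % of untreated same-litter controls.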

For experiment [5], the species on record is Rattus norvegicus. Briefly: Effective dose of compound to inhibit the rat's left hand paw swelling by 50%. The gist of the method:
as §1

Experiment [6] is filed under the species Rattus norvegicus. The experiment in a line: Bone resorption inhibitory effect was evaluated as calcium released from bone into medium at 30 uM compound concentration, expressed as percent of control. Details: scale not given: the % may be the effect or the level left. In a few lines: as §2
The species named for experiment [7] is Rattus norvegicus. Briefly: Bone resorption inhibitory effect was evaluated as calcium released from bone into medium at 25 uM compound concentration, expressed as percent of control. Details: scale not given: the % may be the effect or the level left.

`COc1ccc(-c2nc(Cn3ccnc3C)nc3cc(OC)c(OC)cc23)cc1OC`: the inhibition in vivo at 12.5 mg/kg in the experiment with Rattus norvegicus [1] is less than 50%.

`CCOC(=O)c1c(CCCn2cncn2)nc2cc(OC)c(OC)cc2c1-c1ccc(OC)c(OC)c1`: the inhibition in vivo at 12.5 mg/kg with Rattus norvegicus [1] was less than 50%.

In the experiment listed under Rattus norvegicus [2], `CCOC(=O)c1c(Cn2ccnc2CC)nc2cc(OC)c(OC)cc2c1-c1ccc(OC)c(OC)c1` came in with a median effective dose (ED50) of 9.1 mg/kg.

For the molecule `COC(=O)c1c(CSc2nccn2C)nc2cc(OC)c(OC)cc2c1-c1ccc(OC)c(OC)c1`, in the experiment on Rattus norvegicus [3], the inhibition in vivo at 50 mg/kg worked out at 67%. Also, the Activity in the experiment listed under Rattus norvegicus [4] amounted to 46%.

As for `CCOC(=O)c1c(CSc2nccn2C)nc2cc(OC)c(OC)cc2c1-c1ccccc1`, in the experiment on Rattus norvegicus [3], the inhibition in vivo at 50 mg/kg came out at 31%.

Take `CCOC(=O)c1c(CSc2nccn2CC)nc2cc(OC)c(OC)cc2c1-c1ccc(OC)c(OC)c1`: the inhibition in vivo at 50 mg/kg with Rattus norvegicus [3] stood at 51%.

In the experiment on Rattus norvegicus [1], `CCOC(=O)c1c(Cn2ccnc2C)nc2cc(OC)c(OC)cc2c1-c1ccc(OC)c(OC)c1` registered an inhibition in vivo at 12.5 mg/kg of 55%.

As to `CCOC(=O)c1c(CSc2nccn2C)nc2cc(OC)c(OC)cc2c1-c1ccc(Cl)cc1`, the inhibition in vivo at 50 mg/kg with Rattus norvegicus [3] is 41%.

Turning to `CCOC(=O)c1c(CSc2nccn2C)nc2ccccc2c1-c1ccc(OC)c(OC)c1`, in the experiment on Rattus norvegicus [3], the inhibition in vivo at 50 mg/kg was 33%.

`CCOC(=O)c1c(CCc2nccn2C)nc2cc(OC)c(OC)cc2c1-c1ccc(OC)c(OC)c1`: the inhibition in vivo at 50 mg/kg with Rattus norvegicus [3] was found to be 75%. In the experiment filed under Rattus norvegicus [2], this molecule gave an ED50 of 14.7 mg/kg.

Consider `CCOC(=O)c1c(CSc2nccn2C)nc2cc(OCC)c(OCC)cc2c1-c1ccc(OC)c(OC)c1`, for which, in the experiment on Rattus norvegicus [3], the inhibition in vivo at 50 mg/kg was determined as 59%.

For the molecule `CCOC(=O)c1c(CSc2nccn2C)nc2cc(OC)c(OC)cc2c1-c1ccc2c(c1)OCO2`, the inhibition in vivo at 50 mg/kg in the experiment with Rattus norvegicus [3] came to 63%.

For the molecule `CCOC(=O)c1c(CSc2nccn2C)nc2cc3c(cc2c1-c1ccc(OC)c(OC)c1)OCCO3`, in the experiment on Rattus norvegicus [3], the inhibition in vivo at 50 mg/kg was 56%. Also, the Activity in the experiment filed under Rattus norvegicus [4] is on record as 66%.

With `CCOC(=O)c1c(C[S+]([O-])c2nccn2C)nc2cc(OC)c(OC)cc2c1-c1ccc(OC)c(OC)c1` (centres undefined), in the experiment filed under Rattus norvegicus [2], the 50% effect level (ED50) was put at a dose of 6.5 mg/kg. Further, in the experiment with Rattus norvegicus [1], 12.5 mg/kg produced 73% inhibition in vivo.

Consider `CCOC(=O)c1c(Cn2ccnc2)nc2cc(OC)c(OC)cc2c1-c1ccc(OC)c(OC)c1`, for which, in the experiment listed under Rattus norvegicus [2], the 50% effect level (ED50) was put at a dose of 7.7 mg/kg. This molecule also came in with an inhibition in vivo at 12.5 mg/kg in the experiment with Rattus norvegicus [1] of 70%.

Take `CCOC(=O)c1c(CSc2nccn2C)nc2cc(OC)c(OC)cc2c1-c1ccc(C)cc1`: the inhibition in vivo at 50 mg/kg with Rattus norvegicus [3] amounted to 67%.

Regarding `COc1ccc(-c2nc(CSc3nccn3C)nc3cc(OC)c(OC)cc23)cc1OC`, the inhibition in vivo at 50 mg/kg in the experiment with Rattus norvegicus [3] is less than 50%.

In turn, `COc1ccc(-c2nc(Cn3cncn3)nc3cc(OC)c(OC)cc23)cc1OC` showed an inhibition in vivo at 12.5 mg/kg in the experiment with Rattus norvegicus [1] of less than 50%.

As to `COc1ccc(-c2nc(CCc3nccn3C)nc3cc(OC)c(OC)cc23)cc1OC`, the inhibition in vivo at 50 mg/kg with Rattus norvegicus [3] was found to be 71%.

`CCOC(=O)c1c(CSc2nccn2C)nc2cc(OC)c(OC)cc2c1-c1ccc(OC)c(OC)c1` registered an ED50 in the experiment filed under Rattus norvegicus [5] of 25 mg/kg. In addition, the inhibition in vivo at 50 mg/kg in the experiment on Rattus norvegicus [3] came out at 60%. In the experiment filed under Rattus norvegicus [6], the Activity is reported as 57%.

Turning to `CCOC(=O)c1c(CSc2nncn2C)nc2cc(OC)c(OC)cc2c1-c1ccc(OC)c(OC)c1`, the ED50 in the experiment listed under Rattus norvegicus [5] turned out to be 11.6 mg/kg. Moreover, the inhibition in vivo at 50 mg/kg in the experiment on Rattus norvegicus [3] worked out at 66%.

For the molecule `CCOC(=O)c1c(CS(=O)(=O)c2nccn2C)nc2cc(OC)c(OC)cc2c1-c1ccc(OC)c(OC)c1`, the inhibition in vivo at 50 mg/kg with Rattus norvegicus [3] was 56%.

Turning to `CCOC(=O)c1c(CSc2ncc[nH]2)nc2cc(OC)c(OC)cc2c1-c1ccc(OC)c(OC)c1`, the inhibition in vivo at 50 mg/kg with Rattus norvegicus [3] came to 60%.

Consider `CCOC(=O)c1c(CSc2nccn2C)nc2cc(OC)c(OC)cc2c1-c1ccc(OC)cc1`, for which, in the experiment on Rattus norvegicus [3], the inhibition in vivo at 50 mg/kg worked out at 64%.

Consider `CCOC(=O)c1c(CSc2nccn2C)nc2ccc(OC)cc2c1-c1ccc(OC)cc1`, for which the inhibition in vivo at 50 mg/kg with Rattus norvegicus [3] is 45%. Further, in the experiment listed under Rattus norvegicus [4], the Activity was 66%.

For the molecule `CCOC(=O)c1c(Cn2cncn2)nc2cc(OC)c(OC)cc2c1-c1ccc(OC)c(OC)c1`, the median effective dose (ED50) in the experiment listed under Rattus norvegicus [2] turned out to be 2.6 mg/kg. Further, the Activity in the experiment filed under Rattus norvegicus [6] is recorded as 59%. Further, the inhibition in vivo at 12.5 mg/kg in the experiment with Rattus norvegicus [1] came to 65%.

As for `COc1cc2c(OC)c3c(c(-c4ccc5c(c4)OCO5)c2cc1OC)C(=O)OC3` [JUSTICIDIN A], the Activity in the experiment filed under Rattus norvegicus [7] is reported as 48%. Besides, the inhibition in vivo at 50 mg/kg in the experiment with Rattus norvegicus [3] worked out at 10%.
